# In ChEMBL document CHEMBL4689842, “EUbOPEN Chemogenomics Library wave 1” (2021):
# Values joined by “and” are separate entries in the source; they are usually repeats but may differ in a detail not shown here. Identical values can stand only once.
# System: Fibroblast
# Assay: Multiplex assay against human fibroblast
# Format: toxicity, cell-based
# Procedure, shortened: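 Live cells carried four stains from seeding: Hoechst33342, BioTracker Green Microtubule Cytoskeleton Dye, MitoTracker Red and Annexin V Alexa Fluor 680. They were imaged on a CQ1 microscope at 37°C and 5% CO2 after compound addition. Using CellPathfinder machine-learning gating, cells were split into Hoechst high-intensity objects or normal cells, normal cells into healthy, pyknosed or fragmented nuclei, and pyknosed cells into mitotic or apoptotic; tubulin, mitochondrial-mass and membrane-permeability phenotypes are per cents of healthy-nucleus cells.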
# [1] = 12 h, 1 µM, compound concentration 1 uM, replicate 1
# [2] = 12 h, 1 µM, compound concentration 1 uM, replicate 2
# [3] = 12 h, 10 µM, compound concentration 10 uM, replicate 1
# [4] = 12 h, 10 µM, compound concentration 10 uM, replicate 2
# [5] = 24 h, 1 µM, compound concentration 1 uM, replicate 1
# [6] = 24 h, 1 µM, compound concentration 1 uM, replicate 2
# [7] = 24 h, 10 µM, compound concentration 10 uM, replicate 1
# [8] = 24 h, 10 µM, compound concentration 10 uM, replicate 2
# [9] = 48 h, 1 µM, compound concentration 1 uM, replicate 1
# [10] = 48 h, 1 µM, compound concentration 1 uM, replicate 2
# [11] = 48 h, 10 µM, compound concentration 10 uM, replicate 1
# [12] = 48 h, 10 µM, compound concentration 10 uM, replicate 2
smiles,measurement,setting,value
CC1=C(C(=O)Nc2cc3cn[nH]c3cc2F)C(c2ccc(C(F)(F)F)cc2)CC(=O)N1 (stereo unspecified),Population Apoptotic (%),[1],78%
same,Population Fragmented Nuclei (%),[1],29%
same,Population Healthy Nuclei (%),[1],41%
same,Population Hoechst High Intensity Objects (%),[1],12%
same,Population Membrane Permeable-Phenotype (%),[1],20%
same,Population Mitochondria Different-Phenotype (%),[1],6%
same,Population Mitotic Cells (%),[1],21%
same,Population Normal (%),[1],87%
same,Population Pyknosed Nuclei (%),[1],29%
same,Population Tubulin-Different-Phenotype (%),[1],31%
same,Total Cell Count,[1],124
same,Population Apoptotic (%),[2],50%
same,Population Fragmented Nuclei (%),[2],2%
same,Population Healthy Nuclei (%),[2],93%
same,Population Hoechst High Intensity Objects (%),[2],10%
same,Population Membrane Permeable-Phenotype (%),[2],4%
same,Population Mitochondria Different-Phenotype (%),[2],9%
same,Population Mitotic Cells (%),[2],50%
same,Population Normal (%),[2],89%
same,Population Pyknosed Nuclei (%),[2],4%
same,Population Tubulin-Different-Phenotype (%),[2],14%
same,Total Cell Count,[2],76
same,Population Apoptotic (%),[3],55%
same,Population Fragmented Nuclei (%),[3],25%
same,Population Healthy Nuclei (%),[3],46%
same,Population Hoechst High Intensity Objects (%),[3],9%
same,Population Membrane Permeable-Phenotype (%),[3],24%
same,Population Mitochondria Different-Phenotype (%),[3],11%
same,Population Mitotic Cells (%),[3],44%
same,Population Normal (%),[3],90%
same,Population Pyknosed Nuclei (%),[3],27%
same,Population Tubulin-Different-Phenotype (%),[3],50%
same,Total Cell Count,[3],144
same,Population Apoptotic (%),[4],50%
same,Population Fragmented Nuclei (%),[4],21%
same,Population Healthy Nuclei (%),[4],70%
same,Population Membrane Permeable-Phenotype (%),[4],5%
same,Population Mitochondria Different-Phenotype (%),[4],12%
same,Population Mitotic Cells (%),[4],50%
same,Population Pyknosed Nuclei (%),[4],7%
same,Population Tubulin-Different-Phenotype (%),[4],25%
same,Total Cell Count,[4],97
same,Population Apoptotic (%),[5],54%
same,Population Fragmented Nuclei (%),[5],20%
same,Population Healthy Nuclei (%),[5],56%
same,Population Hoechst High Intensity Objects (%),[5],18%
same,Population Membrane Permeable-Phenotype (%),[5],35%
same,Population Mitochondria Different-Phenotype (%),[5],1%
same,Population Mitotic Cells (%),[5],45%
same,Population Normal (%),[5],81%
same,Population Pyknosed Nuclei (%),[5],23%
same,Population Tubulin-Different-Phenotype (%),[5],25%
same,Total Cell Count,[5],127
same,Population Apoptotic (%),[6],42%
same,Population Fragmented Nuclei (%),[6],7%
same,Population Healthy Nuclei (%),[6],86%
same,Population Hoechst High Intensity Objects (%),[6],4%
same,Population Membrane Permeable-Phenotype (%),[6],10%
same,Population Mitochondria Different-Phenotype (%),[6],13%
same,Population Mitotic Cells (%),[6],57%
same,Population Normal (%),[6],95%
same,Population Pyknosed Nuclei (%),[6],6%
same,Population Tubulin-Different-Phenotype (%),[6],16%
same,Total Cell Count,[6],93
same,Population Apoptotic (%),[7],40%
same,Population Fragmented Nuclei (%),[7],25%
same,Population Healthy Nuclei (%),[7],54%
same,Population Hoechst High Intensity Objects (%),[7],9%
same,Population Membrane Permeable-Phenotype (%),[7],22%
same,Population Mitochondria Different-Phenotype (%),[7],8%
same,Population Mitotic Cells (%),[7],59%
same,Population Normal (%),[7],90%
same,Population Pyknosed Nuclei (%),[7],19%
same,Population Tubulin-Different-Phenotype (%),[7],40%
same,Total Cell Count,[7],125
same,Population Apoptotic (%),[8],75%
same,Population Fragmented Nuclei (%),[8],23%
same,Population Healthy Nuclei (%),[8],68%
same,Population Hoechst High Intensity Objects (%),[8],6%
same,Population Membrane Permeable-Phenotype (%),[8],4%
same,Population Mitochondria Different-Phenotype (%),[8],14%
same,Population Mitotic Cells (%),[8],25%
same,Population Normal (%),[8],93%
same,Population Pyknosed Nuclei (%),[8],8%
same,Population Tubulin-Different-Phenotype (%),[8],29%
same,Total Cell Count,[8],119
same,Population Apoptotic (%),[9],66%
same,Population Fragmented Nuclei (%),[9],33%
same,Population Healthy Nuclei (%),[9],48%
same,Population Hoechst High Intensity Objects (%),[9],11%
same,Population Membrane Permeable-Phenotype (%),[9],19%
same,Population Mitochondria Different-Phenotype (%),[9],5%
same,Population Mitotic Cells (%),[9],33%
same,Population Normal (%),[9],88%
same,Population Pyknosed Nuclei (%),[9],18%
same,Population Tubulin-Different-Phenotype (%),[9],14%
same,Total Cell Count,[9],131
same,Population Apoptotic (%),[10],33%
same,Population Fragmented Nuclei (%),[10],31%
same,Population Healthy Nuclei (%),[10],65%
same,Population Hoechst High Intensity Objects (%),[10],22%
same,Population Membrane Permeable-Phenotype (%),[10],6%
same,Population Mitochondria Different-Phenotype (%),[10],0%
same,Population Mitotic Cells (%),[10],66%
same,Population Normal (%),[10],77%
same,Population Pyknosed Nuclei (%),[10],3%
same,Population Tubulin-Different-Phenotype (%),[10],23%
same,Total Cell Count,[10],127
same,Population Apoptotic (%),[11],46%
same,Population Fragmented Nuclei (%),[11],33%
same,Population Healthy Nuclei (%),[11],54%
same,Population Hoechst High Intensity Objects (%),[11],11%
same,Population Membrane Permeable-Phenotype (%),[11],26%
same,Population Mitochondria Different-Phenotype (%),[11],4%
same,Population Mitotic Cells (%),[11],53%
same,Population Normal (%),[11],88%
same,Population Pyknosed Nuclei (%),[11],11%
same,Population Tubulin-Different-Phenotype (%),[11],23%
same,Total Cell Count,[11],130
same,Population Apoptotic (%),[12],62%
same,Population Fragmented Nuclei (%),[12],26%
same,Population Healthy Nuclei (%),[12],65%
same,Population Membrane Permeable-Phenotype (%),[12],7%
same,Population Mitochondria Different-Phenotype (%),[12],1%
same,Population Mitotic Cells (%),[12],37%
same,Population Pyknosed Nuclei (%),[12],8%
same,Population Tubulin-Different-Phenotype (%),[12],22%
same,Total Cell Count,[12],109
CCOC(=O)Nc1cc(-c2ccc(C)c(NS(C)(=O)=O)c2)nn2c(C)nnc12,Population Apoptotic (%),[1],75%
same,Population Fragmented Nuclei (%),[1],30%
same,Population Healthy Nuclei (%),[1],44%
same,Population Hoechst High Intensity Objects (%),[1],9%
same,Population Membrane Permeable-Phenotype (%),[1],9%
same,Population Mitochondria Different-Phenotype (%),[1],9%
same,Population Mitotic Cells (%),[1],24%
same,Population Normal (%),[1],90%
same,Population Pyknosed Nuclei (%),[1],24%
same,Population Tubulin-Different-Phenotype (%),[1],10%
same,Total Cell Count,[1],184
same,Population Apoptotic (%),[2],60%
same,Population Fragmented Nuclei (%),[2],55%
same,Population Healthy Nuclei (%),[2],34%
same,Population Hoechst High Intensity Objects (%),[2],35%
same,Population Membrane Permeable-Phenotype (%),[2],16%
same,Population Mitochondria Different-Phenotype (%),[2],16%
same,Population Mitotic Cells (%),[2],40%
same,Population Normal (%),[2],64%
same,Population Pyknosed Nuclei (%),[2],9%
same,Population Tubulin-Different-Phenotype (%),[2],11%
same,Total Cell Count,[2],81
same,Population Apoptotic (%),[3],70% and 66%
same,Population Fragmented Nuclei (%),[3],30% and 28%
same,Population Healthy Nuclei (%),[3],45% and 56%
same,Population Hoechst High Intensity Objects (%),[3],15% and 13%
same,Population Mitochondria Different-Phenotype (%),[3],9% and 14%
same,Population Mitotic Cells (%),[3],29% and 33%
same,Population Normal (%),[3],84% and 86%
same,Population Pyknosed Nuclei (%),[3],23% and 15%
same,Total Cell Count,[3],84 and 231
same,Population Apoptotic (%),[4],50% and 40%
same,Population Healthy Nuclei (%),[4],86%
same,Population Membrane Permeable-Phenotype (%),[4],9% and 0%
same,Population Mitotic Cells (%),[4],50% and 60%
same,Population Normal (%),[4],77% and 97%
same,Population Pyknosed Nuclei (%),[4],2% and 5%
same,Total Cell Count,[4],88 and 101
same,Population Apoptotic (%),[5],61%
same,Population Fragmented Nuclei (%),[5],31%
same,Population Healthy Nuclei (%),[5],55%
same,Population Hoechst High Intensity Objects (%),[5],12%
same,Population Membrane Permeable-Phenotype (%),[5],12%
same,Population Mitochondria Different-Phenotype (%),[5],2%
same,Population Mitotic Cells (%),[5],38%
same,Population Normal (%),[5],87%
same,Population Pyknosed Nuclei (%),[5],12%
same,Population Tubulin-Different-Phenotype (%),[5],2%
same,Total Cell Count,[5],186
same,Population Apoptotic (%),[6],50%
same,Population Fragmented Nuclei (%),[6],48%
same,Population Healthy Nuclei (%),[6],42%
same,Population Hoechst High Intensity Objects (%),[6],31%
same,Population Membrane Permeable-Phenotype (%),[6],26%
same,Population Mitochondria Different-Phenotype (%),[6],5%
same,Population Mitotic Cells (%),[6],50%
same,Population Normal (%),[6],68%
same,Population Pyknosed Nuclei (%),[6],8%
same,Population Tubulin-Different-Phenotype (%),[6],15%
same,Total Cell Count,[6],66
same,Population Apoptotic (%),[7],60% and 56%
same,Population Fragmented Nuclei (%),[7],22% and 18%
same,Population Healthy Nuclei (%),[7],47% and 66%
same,Population Hoechst High Intensity Objects (%),[7],6% and 12%
same,Population Membrane Permeable-Phenotype (%),[7],22% and 8%
same,Population Mitochondria Different-Phenotype (%),[7],6% and 4%
same,Population Mitotic Cells (%),[7],39% and 43%
same,Population Normal (%),[7],94% and 88%
same,Population Pyknosed Nuclei (%),[7],29% and 15%
same,Total Cell Count,[7],100 and 225
same,Population Healthy Nuclei (%),[8],46% and 90%
same,Population Membrane Permeable-Phenotype (%),[8],3% and 0%
same,Population Mitochondria Different-Phenotype (%),[8],10% and 16%
same,Population Mitotic Cells (%),[8],100% and 71%
same,Population Normal (%),[8],71% and 97%
same,Total Cell Count,[8],88 and 137
same,Population Apoptotic (%),[11],54%
same,Population Fragmented Nuclei (%),[11],30%
same,Population Healthy Nuclei (%),[11],56%
same,Population Hoechst High Intensity Objects (%),[11],16%
same,Population Membrane Permeable-Phenotype (%),[11],16%
same,Population Mitochondria Different-Phenotype (%),[11],0%
same,Population Mitotic Cells (%),[11],45%
same,Population Normal (%),[11],83%
same,Population Pyknosed Nuclei (%),[11],12%
same,Population Tubulin-Different-Phenotype (%),[11],8%
same,Total Cell Count,[11],105
same,Population Apoptotic (%),[12],100%
same,Population Fragmented Nuclei (%),[12],18%
same,Population Healthy Nuclei (%),[12],80%
same,Population Hoechst High Intensity Objects (%),[12],10%
same,Population Membrane Permeable-Phenotype (%),[12],2%
same,Population Mitochondria Different-Phenotype (%),[12],1%
same,Population Mitotic Cells (%),[12],0%
same,Population Normal (%),[12],89%
same,Population Pyknosed Nuclei (%),[12],0%
same,Population Tubulin-Different-Phenotype (%),[12],1%
same,Total Cell Count,[12],114
